Laboratory results reported in the RNAGym collection of RNA variant scans (doi:10.1126/science.aae0568).
Fewer inactive variants are shown than the library holds.

B1: tRNA (parent)
chain: GUUCCGUUGGCGUAAUGGUAACGCGUCUCCCUCCUAAGGAGAAGACUGCGGGUUCGAGUCCCGUACGGAACG

Variants of: B1
Assay: yeast fitness relative to wild type (ratio to wild type); higher = fitter; tRNA-Arg(CCU), competitive growth, 37 C, YPD
Method in brief: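 For this measurement, the tRNA-Arg(CCU) gene was varied by chemical synthesis at a 3% per-site mutation rate across 69 sites, and each variant was placed at the native genomic locus in Saccharomyces cerevisiae. The pooled strains went through a 24-hour competition in YPD at 37°C in six parallel replicates, with amplicons from start and end populations read by 100-nucleotide paired-end sequencing. Darwinian fitness relative to wild type followed from the change in each genotype's frequency. Genotypes needed ≥ 100 starting reads, and estimates < 0.5 were set to 0.5.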

Compared with C33U A57G C66U, C22U G25A U54C A65U is higher in yeast fitness: ≤ 0.5 for the first, 0.555 for the second.

Compared with U3A C30U G67A, A15G G23C G38C G52C U54C G58A is lower in yeast fitness: 0.553 for the first, ≤ 0.5 for the second.

A15U U16G C55A A57C U59C A65G and A20C A40U A65U G67C cannot be ordered by yeast fitness: ≤ 0.5 for the first, ≤ 0.5 for the second.

First: C4A U8C U47C
Second: G52C C62U
The yeast fitness of the first is higher: 0.579 for the first, 0.559 for the second.

First: U32C U64A
Second: C27A C31G A42C C61G
The yeast fitness of the first is higher: 0.789 for the first, ≤ 0.5 for the second.

First: A45U U53C G67A A69C
Second: U7A G9C A40C
The yeast fitness of the first is higher: 0.635 for the first, 0.623 for the second.

First: C5G U13A C30U
Second: G39A C46U G67A
The yeast fitness of the first is lower: 0.56 for the first, 0.575 for the second.

Compared with U53C A57C, G23A C31U is higher in yeast fitness: 0.54 for the first, 0.731 for the second.

First: G12A A45G
Second: A14G A42U
The yeast fitness of the first is higher: 0.953 for the first, 0.873 for the second.

First: C66U G67A
Second: A20C G44C G48A G51A
The yeast fitness of the first is higher: 0.841 for the first, ≤ 0.5 for the second.

G6A G38A C61A and G6A U16A A36C cannot be ordered by yeast fitness: ≤ 0.5 for the first, ≤ 0.5 for the second.

A21G U35C A36U A40U C55U A57C and C5G U7G C33A A65C cannot be ordered by yeast fitness: ≤ 0.5 for the first, ≤ 0.5 for the second.

Compared with U47C C61G, C4A C29G C34G C49U is lower in yeast fitness: 0.671 for the first, 0.557 for the second.

G41C A43C A45U C49G U53G A69C and C4U G17C G18C C22A C60A C66U cannot be ordered by yeast fitness: ≤ 0.5 for the first, ≤ 0.5 for the second.

First: A37G G52C A70U
Second: A37U U47A G52U
The yeast fitness of the first is higher: 0.552 for the first, ≤ 0.5 for the second.

First: C5U C22U A37C C55A
Second: U2C C34A
The yeast fitness of the first is lower: 0.538 for the first, 0.77 for the second.

First: U16G U28A A42U U54A
Second: A15U A65G
The yeast fitness of the first is lower: ≤ 0.5 for the first, 0.649 for the second.

Going from G17A C30G A45G A65U to C4A G38A G51A, the yeast fitness rises from ≤ 0.5 to 0.54.

U2A G48A G50C U59C C60A and C5G A21C A43U A70G cannot be ordered by yeast fitness: ≤ 0.5 for the first, ≤ 0.5 for the second.

Compared with C62U A65U, U8A U13A A14C U16A G63A G67A is lower in yeast fitness: 0.93 for the first, ≤ 0.5 for the second.

G6A A40U C55G G63C and G9C C30U U53C cannot be ordered by yeast fitness: ≤ 0.5 for the first, ≤ 0.5 for the second.

Compared with U2A G67U, U26C A43U A70U is lower in yeast fitness: 0.824 for the first, 0.707 for the second.

Compared with C11A C27U G44U, A57C C60G is higher in yeast fitness: ≤ 0.5 for the first, 0.503 for the second.

A20G C31G C60G G63C and G18C C60U G67A cannot be ordered by yeast fitness: ≤ 0.5 for the first, ≤ 0.5 for the second.

First: G25A C29G A43C C61A A69U
Second: A40G A43G
The yeast fitness of the first is lower: ≤ 0.5 for the first, 0.787 for the second.

U35G U64C A65U and C24A U47G G68A cannot be ordered by yeast fitness: ≤ 0.5 for the first, ≤ 0.5 for the second.

Going from G41C A69U A70G to C66G, the yeast fitness rises from 0.537 to 0.902.

Compared with C27A U64G, A14C U26C U54C C55G C61A is lower in yeast fitness: 0.65 for the first, ≤ 0.5 for the second.

First: U2G U19G A70C
Second: C11U A43C
The yeast fitness of the first is lower: 0.685 for the first, 0.686 for the second.

First: U8A A36U G48C
Second: C4A G18C C29A C31A
The yeast fitness of the first is higher: 0.668 for the first, 0.562 for the second.

U7A C24U C33A and C4A C34G C46G G56A cannot be ordered by yeast fitness: ≤ 0.5 for the first, ≤ 0.5 for the second.

Compared with C33G A40G C66G, A14U C34G A37C G50U C62U is lower in yeast fitness: 0.698 for the first, ≤ 0.5 for the second.

First: C27A C31A G52A G58C C62A
Second: C5U C22A A45C
The yeast fitness of the first is lower: ≤ 0.5 for the first, 0.564 for the second.

Going from G17A A42G G50A to G10A G52A, the yeast fitness rises from ≤ 0.5 to 0.53.

Going from C5A G6C A15G A40G G67A to G9A A21U G44A C55G, the yeast fitness rises from ≤ 0.5 to 0.584.

Going from C34U C49U C61U to C33A G38C C46A G58C, the yeast fitness rises from 0.512 to 0.698.

Compared with C11A A36G A69C, G10C A14C C61A G67A A69C is lower in yeast fitness: 0.562 for the first, ≤ 0.5 for the second.

Going from C4U U26A to U16G G51C A65C, the yeast fitness falls from 0.86 to 0.635.

C5U U19C C24G C61A A70G and G25U C29G A42C C66U G67A cannot be ordered by yeast fitness: ≤ 0.5 for the first, ≤ 0.5 for the second.

Going from A20C C22G U47G G51C G63A G68C to U3A C33U A45U, the yeast fitness rises from ≤ 0.5 to 0.834.

A37G A42G C49A and C11G G25A A36U C60U cannot be ordered by yeast fitness: ≤ 0.5 for the first, ≤ 0.5 for the second.

Going from G12A U13A G67U to U7C C33U, the yeast fitness rises from 0.537 to 0.713.
